Assay [1] concerns the target Vascular endothelial growth factor receptor 2 (Homo sapiens, UniProt P35968). The assay can be described thus: Inhibition of recombinant human His-tagged VEGFR2 expressed in Baculovirus expression system using ADP-Glo as substrate measured after 30 mins in presence of ATP by ADP-Glo kinase assay.
Assay [2] concerns HT-29. The assay can be described thus: cells. Particulars: Homo sapiens, HT-29, 24 h.
Assay [3] has as its system MKN-45. The assay can be described thus: cells. Particulars: Homo sapiens, MKN-45, 24 h.
Assay [4] has as its system HUVEC. The assay can be described thus: cells. Particulars: Homo sapiens, 24 h.
Assay [5] relates to HUVEC. The assay can be described thus: Anti-angiogenesis activity against HUVEC cells assessed as inhibition of cell migration measured after 24 hrs by Transwell assay. It is filed as functional, cell-based. To be noted: Homo sapiens, dose 0.2-0.8 µM. Summed up: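 HUVECs pretreated 24 h in serum-free DMEM with 0, 0.2, 0.4 or 0.8 μM compound, then counted. 1×10^4 cells placed in upper transwell chamber (8 µm pores), lower chamber DMEM with 20% serum. After 24 h, filters fixed in methanol and stained with 0.1% crystal violet. Migrated cells on lower surface counted by microscopy.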

Assay [6] relates to HUVEC. The assay can be described thus: Anti-angiogenesis activity against HUVEC cells assessed as inhibition of tube formation at 0.2 to 0.8 uM measured after 6 hrs by microscopic method. It counts as functional, cell-based. Particulars: Homo sapiens, dose 0.2-0.8 µM. Put shortly:
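HUVECs exposed to 0, 0.2, 0.4 or 0.8 μM compound, then collected. 1×10⁴ cells seeded on Matrigel and cultured 6 h. Tubes photographed under microscope and total tube length quantified.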

The species entered for assay [7] is Danio rerio. Particulars: dose 40.0 mg/L, time 24.0 hrs.
The species entered for assay [8] is Danio rerio. Particulars: dose 20.0 mg/L, time 24.0 hrs.

Active and inactive are the calls of the source. No cut-off for these calls is given here. Bounds are passed on as bounds.

Chain of Vascular endothelial growth factor receptor 2 (P35968 whole entry): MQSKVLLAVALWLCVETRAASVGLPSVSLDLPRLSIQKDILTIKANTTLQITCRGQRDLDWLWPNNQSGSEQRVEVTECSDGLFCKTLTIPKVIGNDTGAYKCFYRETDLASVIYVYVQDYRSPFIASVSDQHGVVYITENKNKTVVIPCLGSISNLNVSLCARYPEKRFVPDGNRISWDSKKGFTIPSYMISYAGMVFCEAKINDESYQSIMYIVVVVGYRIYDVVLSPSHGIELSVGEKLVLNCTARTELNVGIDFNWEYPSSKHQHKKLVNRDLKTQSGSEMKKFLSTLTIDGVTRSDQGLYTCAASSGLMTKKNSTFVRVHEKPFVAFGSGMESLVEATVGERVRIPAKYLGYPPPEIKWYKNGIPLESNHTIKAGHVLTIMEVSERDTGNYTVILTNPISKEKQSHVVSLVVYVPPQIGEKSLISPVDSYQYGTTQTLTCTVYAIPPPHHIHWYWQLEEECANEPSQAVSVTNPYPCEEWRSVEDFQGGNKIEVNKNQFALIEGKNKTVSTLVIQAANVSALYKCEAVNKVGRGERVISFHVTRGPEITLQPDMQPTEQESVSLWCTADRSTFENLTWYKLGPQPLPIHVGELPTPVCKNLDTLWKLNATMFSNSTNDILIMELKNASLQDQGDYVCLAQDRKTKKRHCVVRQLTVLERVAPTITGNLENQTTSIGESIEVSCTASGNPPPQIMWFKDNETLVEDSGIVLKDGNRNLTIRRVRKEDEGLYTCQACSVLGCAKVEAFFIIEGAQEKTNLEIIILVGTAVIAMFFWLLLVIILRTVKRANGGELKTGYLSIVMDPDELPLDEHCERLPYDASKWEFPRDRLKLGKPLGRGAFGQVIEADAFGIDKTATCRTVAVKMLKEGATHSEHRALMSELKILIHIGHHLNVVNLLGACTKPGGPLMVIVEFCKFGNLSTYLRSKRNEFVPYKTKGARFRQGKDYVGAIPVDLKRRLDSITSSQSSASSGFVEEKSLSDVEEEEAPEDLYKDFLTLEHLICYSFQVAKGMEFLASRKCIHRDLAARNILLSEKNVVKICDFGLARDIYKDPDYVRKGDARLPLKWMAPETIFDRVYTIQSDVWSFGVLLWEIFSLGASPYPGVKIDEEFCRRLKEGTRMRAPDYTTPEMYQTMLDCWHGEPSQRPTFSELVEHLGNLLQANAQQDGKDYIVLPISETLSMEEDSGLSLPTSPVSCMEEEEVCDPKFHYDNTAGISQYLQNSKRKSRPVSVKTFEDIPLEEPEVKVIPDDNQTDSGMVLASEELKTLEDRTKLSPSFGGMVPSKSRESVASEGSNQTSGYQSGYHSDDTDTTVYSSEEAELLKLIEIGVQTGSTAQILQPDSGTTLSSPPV

With `O=C1Nc2ccc(F)cc2/C1=C/c1ccc(-c2cn(-c3ccccc3Cl)nn2)cc1`, the IC50 (as a rule, the concentration needed to halve the response being measured) in assay [1] came out at 0.12 µM; in assay [2], 5.95 µM; in assay [3], 7.54 µM; in assay [4], 18.2 µM.

Take `N#Cc1ccc(-n2cc(-c3ccc(C=C4C(=O)Nc5ccc(F)cc54)cc3)nn2)cc1`: the IC50 in assay [1] was 0.19 µM; in assay [2], above 20 µM; in assay [3], above 20 µM; in assay [4], above 20 µM.

As to `O=C1Nc2ccc(F)cc2/C1=C/c1ccc(-c2cn(-c3ccc(F)cc3)nn2)cc1`, the half-maximal inhibitory concentration (IC50) is 0.193 µM in assay [1], above 20 µM in assay [2], above 20 µM in assay [3] and above 20 µM in assay [4].

Turning to `O=C1Nc2ccc(F)cc2C1=Cc1ccc(-c2cn(-c3ccccc3)nn2)cc1`, the IC50 is 8.12 µM in assay [2], 11.1 µM in assay [3] and 13.7 µM in assay [4].

On to `Cc1ccc(-n2cc(-c3ccc(/C=C4\C(=O)Nc5ccc(F)cc54)cc3)nn2)cc1`, for which the IC50 in assay [2] stood at 3.98 µM; in assay [3], 34.6 µM; in assay [4], 13.8 µM.

Consider `O=C1Nc2ccc(F)cc2/C1=C/c1ccc(-c2cn(-c3cccc(F)c3)nn2)cc1`, for which the IC50 in assay [1] was 0.171 µM; in assay [2], 13 µM; in assay [3], 8.19 µM; in assay [4] it was 17.2 µM.

As to `Cc1cccc(-n2cc(-c3ccc(/C=C4\C(=O)Nc5ccc(F)cc54)cc3)nn2)c1`, the IC50 came out at 7.32 µM in assay [2], 6.81 µM in assay [3] and 9.88 µM in assay [4].

On to `O=C1Nc2ccccc2/C1=C/c1ccc(-c2cn(-c3cccc(Cl)c3)nn2)cc1`, for which the IC50 is above 0.2 µM in assay [1], above 20 µM in assay [2], above 20 µM in assay [3] and above 20 µM in assay [4].

On to `O=C1Nc2ccc(F)cc2/C1=C/c1ccc(-c2cn(-c3cccc(Cl)c3)nn2)cc1`, for which the concentration for half-maximal inhibition (IC50) in assay [1] is 0.186 µM; in assay [2], 10.5 µM; in assay [3] it was 14.1 µM; in assay [4], 19.4 µM.

As for `Cc1ccccc1-n1cc(-c2ccc(/C=C3\C(=O)Nc4ccccc43)cc2)nn1`, the IC50 in assay [1] is 0.111 µM; in assay [2], 8.71 µM; in assay [3], 9.77 µM; in assay [4], 14.7 µM.

For the molecule `O=C1Nc2ccccc2/C1=C/c1ccc(-c2cn(-c3ccccc3Cl)nn2)cc1`, the IC50 in assay [1] was above 0.2 µM; in assay [2] it was above 20 µM; in assay [3], above 20 µM; in assay [4], above 20 µM.

With `N#Cc1ccc(-n2cc(-c3ccc(C=C4C(=O)Nc5ccccc54)cc3)nn2)cc1`, the IC50 is 0.179 µM in assay [1], 15.8 µM in assay [2], above 20 µM in assay [3] and above 20 µM in assay [4].

In the case of `O=C1Nc2ccccc2/C1=C/c1ccc(-c2cn(-c3ccc(Cl)c(C(F)(F)F)c3)nn2)cc1`, the IC50 is 0.108 µM in assay [1], 9.67 µM in assay [2], 8.89 µM in assay [3] and above 20 µM in assay [4].

With `Cc1ccccc1-n1cc(-c2ccc(C=C3C(=O)Nc4ccc(F)cc43)cc2)nn1`, the figures for the IC50 in assay [2], in assay [3] and in assay [4] were 5.87 µM, 7.21 µM and 8.63 µM, respectively.

Take `O=C1Nc2ccc(F)cc2/C1=C/c1ccc(-c2cn(-c3ccccc3F)nn2)cc1`: the IC50 in assay [1] is 0.14 µM; in assay [2], 8.98 µM; in assay [3], 8.51 µM; in assay [4], 14.4 µM.

Turning to `CCN(CC)CCNC(=O)c1c(C)[nH]c(/C=C2\C(=O)Nc3ccc(F)cc32)c1C` [SUNITINIB], the concentration for half-maximal inhibition (IC50) was determined as 10.3 µM in assay [2], 9.25 µM in assay [3] and 6.37 µM in assay [4].

Turning to `O=C1Nc2ccc(F)cc2/C1=C/c1ccc(-c2cn(-c3ccc(Cl)c(C(F)(F)F)c3)nn2)cc1`, the half-inhibitory concentration (IC50) was 0.169 µM in assay [1], 16.5 µM in assay [2], above 20 µM in assay [3] and above 20 µM in assay [4].

On to `O=C1Nc2ccccc2/C1=C/c1ccc(-c2cn(-c3cccc(F)c3)nn2)cc1`, for which the IC50 in assay [1] is above 0.2 µM; in assay [2], above 20 µM; in assay [3], above 20 µM; in assay [4], above 20 µM.

For the molecule `O=C1Nc2ccccc2/C1=C/c1ccc(-c2cn(-c3ccc(F)cc3)nn2)cc1`, the IC50 was 0.199 µM in assay [1], 17.7 µM in assay [2], 16.7 µM in assay [3] and 14.7 µM in assay [4].

For the molecule `O=C1Nc2ccccc2/C1=C/c1ccc(-c2cn(-c3ccccc3)nn2)cc1`, the IC50 came to 7.07 µM in assay [2], 11.6 µM in assay [3] and 12.7 µM in assay [4].

For `N#Cc1ccccc1-n1cc(-c2ccc(/C=C3\C(=O)Nc4ccccc43)cc2)nn1`, the IC50 in assay [1] was 0.169 µM; in assay [2], 14.4 µM; in assay [3], 14.6 µM; in assay [4] it was 19.7 µM.

Regarding `Cc1ccc(-n2cc(-c3ccc(/C=C4\C(=O)Nc5ccccc54)cc3)nn2)cc1`, the Activity result in assay [5] and in assay [6] was “Dose-Dependent Effect” in each case. Moreover, the inhibition entry in assay [7] and in assay [8] was “Active” in each case. Moreover, the results for the half-inhibitory concentration (IC50) in assay [2], in assay [3] and in assay [4] were 1.61 µM, 1.92 µM and 7.94 µM, respectively.

As for `O=C1Nc2ccccc2/C1=C/c1ccc(-c2cn(-c3ccccc3F)nn2)cc1`, the IC50 stood at 0.115 µM in assay [1], 10.5 µM in assay [2], 12.5 µM in assay [3] and 19.3 µM in assay [4].

As to `N#Cc1cccc(-n2cc(-c3ccc(/C=C4\C(=O)Nc5ccccc54)cc3)nn2)c1`, the IC50 in assay [1] was above 0.2 µM; in assay [2], above 20 µM; in assay [3], above 20 µM; in assay [4], above 20 µM.

As to `O=C1Nc2ccc(F)cc2C1=Cc1ccc(-c2cn(-c3ccc(Cl)cc3)nn2)cc1`, the IC50 in assay [1] was found to be 0.17 µM; in assay [2] it was 11.2 µM; in assay [3], 15.8 µM; in assay [4], 19.6 µM.

As for `N#Cc1cccc(-n2cc(-c3ccc(/C=C4\C(=O)Nc5ccc(F)cc54)cc3)nn2)c1`, the IC50 in assay [1] is 0.193 µM; in assay [2], above 20 µM; in assay [3] it was above 20 µM; in assay [4], above 20 µM.

Take `N#Cc1ccccc1-n1cc(-c2ccc(C=C3C(=O)Nc4ccc(F)cc43)cc2)nn1`: the IC50 in assay [1] was 0.187 µM; in assay [2], 14 µM; in assay [3], 15.2 µM; in assay [4], above 20 µM.

For the molecule `O=C1Nc2ccccc2/C1=C/c1ccc(-c2cn(-c3ccc(Cl)cc3)nn2)cc1`, the IC50 in assay [1] amounted to 0.163 µM; in assay [2], 14 µM; in assay [3], 16.2 µM; in assay [4], 18.2 µM.

`Cc1cccc(-n2cc(-c3ccc(/C=C4\C(=O)Nc5ccccc54)cc3)nn2)c1`: the IC50 in assay [2] amounted to 3.94 µM; in assay [3], 4.69 µM; in assay [4], 13.7 µM.
